Laboratory results reported in the EternaBench riboswitch data.

Test system: MS2 coat protein
Experiment: apparent Kd, MS2 coat protein; higher = weaker binding; RNA-MaP array; FMN 200 µM where present
Procedure, shortened: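 On Illumina sequencing-chip clusters, designs were transcribed by stalled E. coli RNA polymerase and titrated with SNAP-549-labelled MS2 coat protein (0.7 or 1.5 nM, doubling to 3 µM), without and then with constant ligand, in 100 mM Tris-HCl pH 7.5, 80 mM KCl, 4 mM MgCl2, BSA, DTT, yeast tRNA and Tween-20. Apparent Kd is the median of filtered per-cluster curve fits to green signal normalised to red-channel RNA signal and control-cluster median Fmax.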

[1] = designed as: OFF switch for flavin mononucleotide, no ligand
[2] = ligand present: flavin mononucleotide, designed as: OFF switch for flavin mononucleotide
[3] = designed as: ON switch for flavin mononucleotide, no ligand
[4] = ligand present: flavin mononucleotide, designed as: ON switch for flavin mononucleotide

Row | Sequence | apparent Kd [1] | apparent Kd [2] | apparent Kd [3] | apparent Kd [4]
1 | GUUAUGUCAGGAUAUGCUUAUGAUGAGUGCUCAGACAUGAUGCAGAAGGGACAUGAGGAUCACCCAUGUACUGA | 25.4 nM | 63.9 nM | – | –
2 | GCUGCAUAGGCAGGAUAUGCAAAAGCAGAUGCAAAGCAUCUGCAAGAAACAUGAGGAUCACCCAUGUAGAAGGGCCUGUGCAGU | 21.4 nM | 20.2 nM | – | –
3 | ACAUGCAUAGCGAUAUGAUCGAGAGAUCAUGUCGCUUUUAAAAGAAGGACAUGAGGAUCACCCAUGUAGGAUAUGGGAGCAUGA | – | – | 53.4 nM | 13.2 nM
4 | GAAUAUUCGUUGUACAUGAGGAUCACCCAUGUGACUUUACAUGAGGAUAUGGAUUCUAAUUGGAUCCAGAAGGCAUGAAUAUUC | – | – | 171 nM | 35 nM
5 | AGAACAUGAGGAUCACCCAUGUAAAGGUCGGUCAAUAAGGGUGAGGAUAUGCUUAAAAUAAGGUAGCAGAAGGUGCUUGGUGCA | – | – | 713 nM | 603 nM
6 | UUGUUGUCAGGAUAUCGUUAAUUUAAUUGUUUGUAUUAGUUCGAGAAGGGACAUGAGGAUCACCCAUGUUUGUU | 34.5 nM | 73.5 nM | – | –
7 | UAAUUAAGUGUGAGGAUAUGCUGGUCCUUGGAUCAGCAGAAGGCACAUGAGGAUCACCCAUGUAAUUUAUAUAU | 98.2 nM | 485 nM | – | –
8 | CUGAGCAAUCAAGGAUAUCACGUCGAUUAGACGUGAGAAGGUGAUCAUCACAUGAGGAUCACCCAUGUGUUACAUGGAGCUCAG | – | – | 1170 nM | 218 nM
9 | UUCAAUCACAUAGGAUAUAGAAUAUUAUUUUUUUACAUGAGGAUCACCCAUGUUUUAUUGGGUUUCUAGAAGGAUGAGUUAUUA | – | – | 451 nM | 289 nM
10 | UAAAAGACUAGCAACUAUCUCCACAUGAGGAUCACCCAUGUCUAGGAUAUGAGCAGCAAAGCUGCUUAGAAGGAGACGCUAGUC | 6.67 nM | 6.88 nM | – | –
11 | AAAAGUACAGGAUAUACAUGAGGAUCACCCAUGUAGAAAGGAAGUGUAAAAAAAAAGUGUAGAAGGGUGCAUGA | 33.1 nM | 27.9 nM | – | –
12 | GCACAGGCAGGAUAUACAUGAGGAUCACCCAUGUGACCCUUGAAGUACUCGCGUACUCGUAGAAGGGCCUGUGC | 177 nM | 302 nM | – | –
13 | UGGUGGAAGCAGGAUAUGCUAGAAGUGUAGAAUGCAGAAGGGCUAACAUGAGGAUCACCCAUGUAAGAGGUGUU | 319 nM | 237 nM | – | –
14 | GCUUGUAGAGGAUAUACGAGGGCCCGAGCGGAUAACACCGCACAUGAGGAUCACCCAUGUAGAAGGCUACCACC | 25.3 nM | 284 nM | – | –
15 | UAAGUUGAGGAGAAGGGAGCACAUGAGGAUCACCCAUGUGGUUCUUUGUGCUCAGGAUAUCCAUGGAGCUCCAACGCGUUCCCG | 63.1 nM | 10.3 nM | – | –
16 | GCGUCAGAAUUAAUUGUGACAGGCAGAAGGCCAUAUCUUAUGUCAGACAUGAGGAUCACCCAUGUGGAGGAUAUGCAGUUACAC | 11.5 nM | 19.1 nM | – | –
17 | CUAGACAGAUCAGGAUAUCAUCGCAUGGUGCAUCCCUGUGAUUACAUGAGGAUCACCCAUGUGGAUGAGAAGGGAUUACUAUGU | 31.9 nM | 10.7 nM | – | –
18 | GUAGAGUAAGGAUAUGGUGAAUAGGAUAGAAUGGUUAGAAACUAGAAGGUACAUGAGGAUCACCCAUGUAAUGU | 21.7 nM | 20.7 nM | – | –
19 | CUUCGUAUAGAGGAUAUAGGUUACUACGGUAUCCUAGAAGGCUGUACAUGAGGAUCACCCAUGUACUUCAGAUC | 12.9 nM | 16.1 nM | – | –
20 | AACAGCUCGUCAGGAUAUAUAUACUUAUAUUGUAUUUAUGUACAUGAGGAUCACCCAUGUUGUUAGUAGAAGGGACGAGCUGAA | 7.61 nM | 7.16 nM | – | –
21 | UUUAUGUCAGGAUAUGAUUAGAUCUACUUUUGUAGAUCUAAUCAGAAGGGACAUGAGGAUCACCCAUGUAGUUU | 126 nM | 236 nM | – | –
22 | GCGCUUAUACAGAAGGCCAUAUACAUGAGGAUCACCCAUGUUAUUUGGUGGAGGAUAUGUUUAUUAUUACAGGUAGAUGAGCGC | – | – | 6.3 nM | 5.72 nM
23 | GCCUCAUAGUAGAAGGGACUAUUACAGUAAUUUUUUUAGAUUAAAUAACAUGAGGAUCACCCAUGUCAGGAUAUACUAAGAGGC | 26.4 nM | 37.1 nM | – | –
24 | AACAAACAUGAGGAUCACCCAUGUCAGGAUAUGCAAACAACAAACAACAAACAACAAAGCAGAAGGGACAACAA | 23.7 nM | 30.2 nM | – | –
25 | AUAUCUAUGUAAGGAUAUAGAUGAUAUACGCCUCCGACAUGAGGAUCACCCAUGUUAUAUUUUGUCUAGAAGGUACAUUGUCGG | – | – | 168 nM | 170 nM
26 | UCUAAUUAGUGAGGAUAUACAUAAUUUAUAACUGUAGAAGGCACAAACCUCAAGACAUGAGGAUCACCCAUGUGGUAUUUAGAU | 150 nM | 354 nM | – | –
27 | AGCUUCGAAGGAUAUCCAGGUCCAGACAUGAGGAUCACCCAUGUGGUGAAGACGUUACCCGGAGAAGGUUGUGAGU | 70.5 nM | 61.7 nM | – | –
28 | GGGAAGUUAGGAUAUGCUGCUCGUCACUUGCGUGAUGAGUAGCAGAAGGGACAUGAGGAUCACCCAUGUAAAGA | 41.6 nM | 26.2 nM | – | –

Row | Sequence | apparent Kd [1] | apparent Kd [2] | apparent Kd [3] | apparent Kd [4]
29 | AGCGGAUUGUAGAAGGGUGACAUGAGGAUCACCCAUGUUCAAAUGCGAUUUACGGUAAUUGAUCCACAGGAUAUACAGUCCGAG | – | – | 905 nM | 178 nM
30 | GGAUUACAUGAGGAUCACCCAUGUGAGGAUAUCGAUGUCCUCAGUAGAGUGCGGGACUCGAGAAGGCACUUGGA | 70.1 nM | 95.9 nM | – | –
31 | AGAUAUGAUGCAGGAUAUCUAUCUUGAAUGAGGAGAGAAGGGCAAACAGAGACAUAAGCCUUAUUACAUGAGGAUCACCCAUGU | 10.1 nM | 8.83 nM | – | –
32 | AGUCGGAGCAGAGGAUAUAUACAUGAGGAUCACCCAUGUGACUGACUACGCUAGAAAUAGCAUGUAUAGAAGGCUGCUCCGACA | 388 nM | 946 nM | – | –
33 | GGGCCGGUGGAGAAGGAGCUCACGUAACGUAGGCUAGGAUAUCCACAUGAGGAUCACCCAUGUGGGAAUAUCUGAUUUUCACAG | 4.01 nM | 4.88 nM | – | –
34 | ACAGGUGCAGGAUAUACAAUCGUGCUUCGGCACGUAAGAUCACAUGAGGAUCACCCAUGUAGAAGGGCACCUGU | 44.9 nM | 447 nM | – | –
35 | UCGGCGCGAGGAUAUGCGGUUUGUGCUUUGGGCCCUCGCGUACAUGAGGAUCACCCAUGUAGAAGGCGCGCCGC | 192 nM | 212 nM | – | –
36 | CAGGUAGACUGAGGAUAUACAUGACUUAGUCUAUCUAGGUCUAAAAUCACAUGAGGAUCACCCAUGUAGAAGGCAGUCUGCCUG | 17.6 nM | 24.2 nM | – | –
37 | UUUACAUGAGGAUCACCCAUGUUUUGAAAGAUUAGUUUUGGUGAGGAUAUACAUGAUAAAGAAUUGUAGAAGGCACUGGGUACA | – | – | 45.4 nM | 28.6 nM
38 | GCAGGUUUACGAGGAUAUGGGUGGUACGAACAUGAGGAUCACCCAUGUUUCCCAGAAGGCGUAGCCUAACAAAGAGAACAGGAG | – | – | 418 nM | 22.2 nM
39 | AAUCUAUUUAUGGGAUUACAAUAUGAGGAUAUCAUUCAUCUAUACAUGAGGAUCACCCAUGUUACUGAGAAGGCAUAUAUAAUA | – | – | 14.1 nM | 9.85 nM
40 | UUGGACGUCGUAGGAUAUGUAGGAUAUUCCUACAUGAGGAUCACCCAUGUUGACAUGGAAGAAGGAAAGAAGGACGAUGUCCAU | – | – | 496 nM | 303 nM
41 | GUAUGGAGUACAGGAUAUGUAAGUUUUAAGUGUAUUGGUUAUUACUUAAUUACAGAAGGGUAUUACAUGAGGAUCACCCAUGUA | – | – | 12.8 nM | 9.5 nM
42 | AUACUUAAUGAAGGAUAUCUCAGCAUAAACCUGAGAGAAGGUCAUUGUUACAUGAGGAUCACCCAUGUUGUAGUUAAUGGGUAA | 421 nM | 413 nM | – | –
43 | AGCACGAAAGUGCAACGAUGUACGAGAAGGACAUGAGGAUCACCCAUGUAAGCAGUAACUGCAAUGUAGGAUAUCGUACAUCGA | 8.41 nM | 12 nM | – | –
44 | AUUGAUGUUGAGGAUAUGCUUUUAUUUAUAAUAGCAGAAGGCGAUACAUGAGGAUCACCCAUGUUCAUGGUUUU | 24.9 nM | 33.6 nM | – | –
45 | AGAAUAGAAAGAUUAAUAUGAAUACAUGAGGAUCACCCAUGUAAGGAUAUCGACGUCAAUGACGUCGAGAAGGUACAUAAUAAG | 17.7 nM | 17.6 nM | – | –
46 | UUGCUGCGGAAGUUCGGCUCUCGCGAGGAUAUACCUACAGGGCCACAUGAGGAUCACCCAUGUACGUAGAAGGCGCGACAGAAA | 15.8 nM | 48 nM | – | –
47 | AAGCACGAAGAUUAUUAUGAAUAAACAUGAGGAUCACCCAUGUAGGAUAUCGACUCGAAUAGAGUCGAGAAGGACAUAACGUGC | 6.85 nM | 20.7 nM | – | –
48 | UUUCCUGAAGGAUAUUAAGAGCCAGACAUGAGGAUCACCCAUGUUCCUACAACGAACCUCUAAGAAGGUCAGGGCU | 20.9 nM | 21 nM | – | –
49 | UAGAAGUCAGGAUAUGCAUGGCGGGACUUGCGUCGUGGCGUGCAGAAGGGACAUGAGGAUCACCCAUGUAAAGA | 56.1 nM | 53.4 nM | – | –
50 | GUGAUCGACAUGAGGAUCACCCAUGUGGAUUCGUUGAGCGGCAGAAGGCGAUGUAGAAAAGAACUCGAGGAUAUGCACGUGUCA | – | – | 7.22 nM | 6.76 nM
51 | UGACUCGGAGGAUAUACAUGAGGAUCACCCAUGUUUGCCGGCCGCCGAGUAACCUGGUGUAGAAGGUCGAGUGU | 20.4 nM | 18.9 nM | – | –
52 | AGUGUCAUCGAGAAGGCCUCAACAUGAGGAUCACCCAUGUUGCAAAAUGGGAGGAUAUCGCGCGUUAAAAUACGUUUCGUAGCA | – | – | 42.4 nM | 16.7 nM
53 | AAAUCGAGUGUAGGAUAUGCACAGUUUGACCGUGCAGAAGGACACAUGAGGAUCACCCAUGUUAGCUCAUGGGCGGUGACUUAG | 92.2 nM | 82.2 nM | – | –
54 | GGAUAGGACAGAGGAUAUACGUGCUACAGAUACUAGCAAAAUUUCCUCACAUGAGGAUCACCCAUGUAGAAGGCUGUCCUAUCG | 19.3 nM | 405 nM | – | –
55 | GGCUACGUUUCGUAGCAGCUAGGUGAGGAUAUUCAAUUUUUCACAUGAGGAUCACCCAUGUAUGUGAAGAAGGCGCCUAGAAAA | – | – | 11.7 nM | 4.83 nM
